High-throughput results (PubChem BioAssay)
Rows were chosen to be rich in hits. Some 3.5% of all compounds tested hit in one or more screens of this group.
MITF act: increases MITF-driven TRPM1 promoter luciferase signal. 300,000 compounds, 0.75% hits. SK-MEL-5 TRPM1-promoter luciferase, 24 h; % of positive control, neutral wells = 0. AID 588334. activation, % at 12.5 µM;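 active = mean activation of at least 80% with every replicate also reaching 80%; inconclusive = mean reaches 80% but some replicate falls short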
Cneo AK release: Cryptococcus neoformans lysis via adenylate kinase release; lysis activity, % at 15 µM; AID 651654; 360,000 compounds, 0.2% hits; C. neoformans lysis, adenylate kinase release luminescence, 4 h; normalised: neutral wells 0, clomiphene wells 100;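 active = mean lysis activity across replicates of at least 80%, whatever share of replicates individually reach that level; inactive = mean lysis activity below 80%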
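Test system: log-phase Cryptococcus neoformans yeast cells. Input: 5 × 10^6 yeast cells/mL. Medium: fresh YPD growth medium. Doses: single dose. Incubation: static 4 h at 37 °C with compound, 1 h detection. Measured by: luminescent adenylate kinase detection reagent. Read-out: signal increase indicating cell lysis. Benchmarks: Clomiphene.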
esBAF inh: inhibitors of esBAF chromatin remodeling in mouse ES cells | 350,000 compounds, 2% hits | reporter increase, % at 12.5 µM | Bmi1-luciferase knock-in reporter, 24 h; 100% = twice the neutral-well signal; in the data active = activation above about 40%; inconclusive = no clear call, values can overlap the other calls;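 note: a rise in the Bmi1 reporter signal indicates esBAF inhibition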
Wnt act: Wnt/beta-catenin pathway activation | Wnt/beta-catenin reporter cell assay, activator, plate reader | activation, % at 9.35 µM | 300,000 compounds, 1.2% hits | AID 743398; in the data active = activation above about 30%, passing the limit was not always enough; inconclusive = no clear call, values can overlap the other calls
ERAP1 inh: ERAP1 (human) enzyme inhibition | Q9NZ08 | recombinant ERAP1, Leu-AMC fluorescence, 60 min | inhibition, % at 10.7 µM | 340,000 compounds, 0.15% hits;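 active = mean replicate inhibition of at least 30%, or all replicates individually reaching that 30% level; inactive = mean below 30% and not every replicate reaching it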
Target sequence (Q9NZ08 whole entry, looked up): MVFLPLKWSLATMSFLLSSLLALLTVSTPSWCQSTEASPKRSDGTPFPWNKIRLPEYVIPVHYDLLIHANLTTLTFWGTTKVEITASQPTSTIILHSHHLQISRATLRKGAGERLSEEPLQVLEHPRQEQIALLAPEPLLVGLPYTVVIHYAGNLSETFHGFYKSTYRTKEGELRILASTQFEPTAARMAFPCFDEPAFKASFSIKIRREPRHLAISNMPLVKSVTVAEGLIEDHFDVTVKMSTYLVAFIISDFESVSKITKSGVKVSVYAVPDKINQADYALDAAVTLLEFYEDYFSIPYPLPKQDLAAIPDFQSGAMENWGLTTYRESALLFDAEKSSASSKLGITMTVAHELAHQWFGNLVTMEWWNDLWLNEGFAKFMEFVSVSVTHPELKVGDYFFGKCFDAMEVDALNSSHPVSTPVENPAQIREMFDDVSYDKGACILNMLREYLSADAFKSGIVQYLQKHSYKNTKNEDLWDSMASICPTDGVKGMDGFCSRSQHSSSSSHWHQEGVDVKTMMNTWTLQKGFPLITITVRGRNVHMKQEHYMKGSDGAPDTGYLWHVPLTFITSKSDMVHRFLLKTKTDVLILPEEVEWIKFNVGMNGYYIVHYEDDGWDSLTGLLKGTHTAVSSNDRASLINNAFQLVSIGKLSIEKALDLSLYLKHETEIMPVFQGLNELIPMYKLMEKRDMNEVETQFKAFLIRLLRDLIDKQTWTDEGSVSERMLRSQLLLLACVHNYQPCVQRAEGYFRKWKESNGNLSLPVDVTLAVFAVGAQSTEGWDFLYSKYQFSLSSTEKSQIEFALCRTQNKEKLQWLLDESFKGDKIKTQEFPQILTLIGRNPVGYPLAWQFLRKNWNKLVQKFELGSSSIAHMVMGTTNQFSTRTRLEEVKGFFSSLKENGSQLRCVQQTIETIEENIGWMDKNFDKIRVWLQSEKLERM
HIV Env fusion: inhibitors of HIV Env-mediated cell fusion | HeLa-JRFL Env/CEM21 cell fusion, luciferase | inhibition, % at 12.3 µM | 360,000 compounds, 1.1% hits;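 active = mean replicate inhibition score of at least 50 and every replicate individually at or above 50; inconclusive = only one of the two criteria met; inactive = mean below 50 and not all replicates reaching 50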
Each line names hits and unclear results; the compound was inactive in the other large screens; [ ] = dose if it differs, or a comment.

C[C@H](CO)N1C[C@H](C)[C@H](CN(C)CC2CC2)OCCCC[C@H](C)Oc2ccc(NC(=O)Nc3cccc4ccccc34)cc2C1=O	HIV Env fusion 62.0[16.7 µM] (no result: MITF act, Wnt act, ERAP1 inh)
CC[C@@]1(O)C(=O)OCc2c1cc1n(c2=O)Cc2cc3c(N)cccc3nc2-1	HIV Env fusion 68
C[C@H](CO)N1C[C@H](C)[C@@H](CN(C)S(=O)(=O)c2cccs2)OCCCC[C@H](C)Oc2ccc(NC(=O)c3ccccc3)cc2C1=O	none (no result: MITF act, Wnt act, ERAP1 inh)
COc1ccccc1Cc1c(-c2ccc(C)cc2)nc2ccc(Cl)cn12	esBAF inh 63.1 (no result: MITF act)
N#CCCN1CCN(C(=S)c2ccc(-c3ccc(Cl)c(Cl)c3)o2)CC1	esBAF inh 45.6 (no result: Wnt act, ERAP1 inh, HIV Env fusion)
CCCCOc1ccc(-c2nc(-c3cccnc3)no2)cc1	MITF act 99 (no result: Wnt act, ERAP1 inh, HIV Env fusion)
Cc1cc(C)c(C)c(OCC(=O)O/N=C(\N)c2ccncc2)c1	none
Cc1cc(OCC(=O)N(C)Cc2ccccc2)ccc1Br	esBAF inh 43
C[C@@H]1CN([C@H](C)CO)C(=O)c2cccc(NC(=O)CCCCCC(=O)Nc3ccccc3N)c2O[C@H]1CN(C)Cc1ccc2c(c1)OCO2	none (no result: MITF act, Cneo AK release, esBAF inh, Wnt act, HIV Env fusion)
CN(C)CC1CCC/C(=C\c2ccc(OC(=O)c3ccc(Cl)cc3)cc2)C1=O (centres undefined)	HIV Env fusion 60 (no result: Cneo AK release, esBAF inh)
Cc1noc(C)c1C(=O)Nc1nc(-c2cccs2)cs1	esBAF inh inconclusive, Wnt act 30 (no result: HIV Env fusion)
COc1cccc(/C=C/C(=O)NNC(=O)c2ccncc2)c1OC	none
COc1ccc(-c2cc3nc(NCc4ccc(N(C)C)cc4)n(C)c(=O)c3s2)cc1OC	none (no result: MITF act)
COCC(=O)N(C)C[C@H]1[C@H](c2ccccc2)[C@H](CO)N1C(=O)Cc1cccnc1	none (no result: MITF act, Wnt act, HIV Env fusion)
Cc1ccc(C)c(OCC(=O)Nc2c[nH]c(=O)[nH]c2=O)c1	HIV Env fusion 57.3 (no result: Cneo AK release, esBAF inh)
CCC(C)c1ccc(Nc2ncccc2C#N)cc1 (centres undefined)	esBAF inh 80.8 (no result: Wnt act, ERAP1 inh, HIV Env fusion)
CCCC(=O)N1CC2(C1)CN(S(=O)(=O)c1ccc(C)cc1)[C@H](CO)c1[nH]c3cc(OC)ccc3c12	none (no result: MITF act, Cneo AK release, esBAF inh, Wnt act, HIV Env fusion)
COc1ccc(C#Cc2ccc3c(c2)O[C@H](CN(C)C(=O)CN2CCOCC2)[C@H](C)CN([C@@H](C)CO)S3(=O)=O)cc1	none (no result: MITF act, Wnt act)
O=[N+]([O-])c1ccc(N=Nc2ncc[nH]2)cc1	Wnt act 53.5
O=[N+]([O-])c1cc(-c2ccc(C(=S)N3CCOCC3)o2)ccc1Cl	none (no result: Cneo AK release)
COc1cccc(Nc2nc(-c3cccnc3)cs2)c1	MITF act 80.6, esBAF inh inconclusive
CCc1ccc(C2=NN(S(C)(=O)=O)C(c3cccs3)C2)cc1 (centres undefined)	Wnt act 43.8 (no result: MITF act, ERAP1 inh)
O=C(NCCc1c[nH]c2ccccc12)C(=O)Nc1ccccc1	esBAF inh 58
Fc1ccc(Cn2ccc(-c3cnc(-c4ccccc4)s3)n2)cc1	none (no result: Cneo AK release, esBAF inh, Wnt act, ERAP1 inh, HIV Env fusion)
C[C@H]1CCCCO[C@@H](CN(C)Cc2ccccc2)[C@@H](C)CN([C@@H](C)CO)C(=O)c2cc(NC(=O)Nc3ccc(C(F)(F)F)cc3)ccc2O1	HIV Env fusion 68.1[16.7 µM] (no result: MITF act, Wnt act)
CC[C@@]1(C(=O)OC)N[C@H](CN(C)S(=O)(=O)c2ccc(-c3ccccc3)cc2)[C@@H]2C(=O)N(Cc3ccccc3)C(=O)[C@@H]21	HIV Env fusion 138.5
C[C@@H]1CN([C@H](C)CO)S(=O)(=O)c2ccc(/C=C/c3ccccc3)cc2O[C@H]1CN(C)C(=O)c1ccncc1	none (no result: MITF act, Wnt act)
O=C(CNc1cccc2ccccc12)N/N=C/c1ccc(OC(=O)/C=C/c2ccco2)cc1	none
Cc1ccc(/C=N/Nc2ncc(Cl)cc2Cl)s1	none (no result: Cneo AK release, esBAF inh, HIV Env fusion)
CCC(=O)Nc1ccc(Br)cn1	none
CN1C(=O)c2cc(NC(=O)Cc3cccs3)ccc2OC[C@@H]2O[C@@H](CC(=O)NCC3CC3)CC[C@H]21	none (no result: MITF act, Wnt act)
O=C(C1CC1)N1CC2(C1)[C@H](c1ccccc1)[C@H](CO)N2Cc1ccccc1F	none (no result: MITF act, Cneo AK release, esBAF inh, Wnt act, HIV Env fusion)
CO[C@@H]1CN(C)C(=O)c2cc(NS(C)(=O)=O)ccc2OC[C@@H](C)N(C(=O)NC(C)C)C[C@H]1C	none (no result: MITF act, Wnt act, ERAP1 inh)
COc1ccc(S(=O)(=O)N(CC(=O)O)c2ccccn2)cc1	none (no result: esBAF inh, ERAP1 inh)
COc1cc(SC)ccc1C(=O)Nc1ncc(Cl)cc1Cl	Wnt act 70 (no result: Cneo AK release, esBAF inh)
COc1cccc(CNc2nc3cc(-c4ccccc4)sc3c(=O)n2C)c1	HIV Env fusion 63 (no result: MITF act, Wnt act)
O=C1CCC(C(=O)N2CCCC(C(=O)c3ccc4ccccc4c3)C2)=NN1 (centres undefined)	none
CCC(=O)OCC(=O)N=c1sccn1Cc1ccccc1Cl	none
N/C(=N\OC(=O)COc1ccc(Br)cc1Cl)c1ccncc1	MITF act 130, Wnt act 67 (no result: Cneo AK release, esBAF inh)
O=C(CNc1ccc2ccccc2c1)N/N=C/c1ccc(OC(=O)/C=C/c2ccco2)cc1	Wnt act 51 (no result: Cneo AK release, esBAF inh)
